Source: ChEMBL document CHEMBL5038617, “1,2,4-Triazole-3-thione compounds with a 4-ethyl alkyl/aryl sulfide substituent are broad-spectrum metallo-β-lactamase inhibitors with re-sensitization activity” (Eur J Med Chem, 2021)

What was measured:
[1] = Inhibition of bacterial New Delhi metallo-beta-lactamase 1 (unknown origin) assessed as substrate hydrolysis using meropenem as substrate by UV-visible spectrometry analysis; set-up: species or system Bacteria
How it was run: (§1)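 Purified MBL enzyme at 1–70 nM final, in 50 mM HEPES pH 7.5 at 30 °C with 0.5% DMSO. Reporter substrate 150 µM imipenem or meropenem; hydrolysis read at 300 nm. […] Ki measured when inhibition exceeded 75%, by competitive-model v0/vi vs [I] slope or Dixon plot. Some runs used 10 min enzyme–inhibitor preincubation. Triplicate.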

[2] = Inhibition of bacterial Metallo-beta-lactamase IMP-1 (unknown origin) assessed as substrate hydrolysis using meropenem as substrate by UV-visible spectrometry analysis; set-up: species or system Bacteria; how it was run: as §1
Klebsiella pneumoniae [3] = assay: Synergistic antibacterial activity against Klebsiella pneumonia 7023 clinical isolate strain producing Metallo-beta-lactamase VIM-1 assessed as meropenem MIC in presence of meropenem incubated for 24 hrs by broth microdilution method; type: functional
How it was run: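 CLSI broth microdilution in Mueller-Hinton broth with 5 × 10^4 CFU/well. Meropenem two-fold serial dilutions tested with and without inhibitor fixed at 32 µg/mL, inhibitor added before antibiotic. DMSO ≤1%. […] Growth controls included. Triplicate.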

[4] = Inhibition of bacterial Metallo-beta-lactamase VIM-1 (unknown origin) assessed as substrate hydrolysis using meropenem as substrate by UV-visible spectrometry analysis; set-up: species or system Bacteria; how it was run: as §1
[5] = biological target: Hydroxyacylglutathione hydrolase, mitochondrial (Homo sapiens, UniProt Q16775); assay: Inhibition of recombinant human Glyoxalase-2 assessed as reduction of substrate level using S-D-lactoylglutathione as substrate by spectrophotometric method
How it was run: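 Recombinant human glyoxalase II (5–25 nM) in 100 mM MOPS pH 7.2 at 25 °C. Substrate S-D-lactoylglutathione loss followed at 240 nm (ε 3.1 mM−1cm−1). Inhibitor in DMSO added to the substrate mix, and the reaction started with enzyme. Duplicate.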

Klebsiella pneumoniae [6] = assay: Synergistic antibacterial activity against Klebsiella pneumonia VA 416/02 clinical isolate strain producing Metallo-beta-lactamase VIM-4 assessed as meropenem MIC in presence of meropenem incubated for 24 hrs by broth microdilution method; conditions: VA 416/02, 24 h
[7] = Cytotoxicity against human PBMC cells assessed as cell viability measured after 24 hrs by flowcytometry method; type: toxicity, cell-based; conditions: pbmc
How it was run: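 PBMC from four individual donors were isolated by density centrifugation, frozen, thawed and resuspended at 1.10e6/mL in RPMI with 10% FBS. Compound added from 20 mM DMSO stock by serial dilution in RPMI; final concentrations 500–7.8 µM, in duplicate. After 24 h, live cells counted by flow cytometry using FSC/SSC gating. IC50 calculated for each donor.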

HeLa = assay: Cytotoxicity against human HeLa cells assessed as LDH release measured after 24 hrs by CytoTox96 nonradioactive assay; type: functional, cell-based
How it was run: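 HeLa cells (20,000/well) incubated 24 h at 37 °C, 5% CO2 in DMEM with 10% FBS, 4.5 mg/mL glucose and 2 mM L-glutamine, with compound up to 250 µM. LDH release measured. Medium-only control and Triton X-100 maximum-release control included. % cytotoxicity = 100 × sample/maximum release. IC50 taken as 50% cytotoxicity.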

[8] = Inhibition of bacterial Metallo-beta-lactamase VIM-4 (unknown origin) assessed as substrate hydrolysis using meropenem as substrate by UV-visible spectrometry analysis; set-up: species or system Bacteria; how it was run: as §1
[9] = Inhibition of bacterial Metallo-beta-lactamase VIM-2 (unknown origin) assessed as substrate hydrolysis using meropenem as substrate by UV-visible spectrometry analysis; set-up: species or system Bacteria; how it was run: as §1

Ki [1]: 22.3 µM | Ki [2]: 19.6 µM | MIC (Klebsiella pneumoniae [3]): 2 µg/mL | Ki [4]: 0.21 µM | IC50 [5]: 52 µM | MIC (Klebsiella pneumoniae [6]): 4 µg/mL | Ki [8]: 0.31 µM | Ki [9]: 0.24 µM
SMILES: S=c1[nH]nc(-c2ccccc2)n1CCSCc1ccccc1
IC50 [7]: Non-Toxic | IC50 (HeLa): 152 µM
